# Measurements from ChEMBL document CHEMBL1122590, “Dibenz[b,e]oxepinalkanoic acids as nonsteroidal antiinflammatory agents. 4. Synthesis and evaluation of 4-(4,10-dihydro-10-oxothieno[3,2-c] [1]benzoxepin-8-yl)butanol and -butyric acid and related derivatives” (1984).
# How the values were obtained:
# Rattus norvegicus [1] = experiment: Ability to inhibit Carrageenan-induced paw edema in rat at dose 20 mg/Kg administered per orally; type: functional; settings: po
# Method in brief: (§1)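 Male Wistar rats, 130-200 g, groups of 7-10, fasted overnight with water available. Oral dosing in 10 mL/kg of aqueous Tween 80 suspension (oils in emulphor/alcohol/water 1:1:8) at 1, 2 and/or 4 h before subplantar injection of 0.1 mL of 1% carrageenan into left hind paw. Paw volume by mercury displacement at 0 and 3 h; % edema inhibition vs vehicle; ED50 by linear regression from at least three doses.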
# Mus musculus [2] = experiment: Ability to inhibit phenylquinone induced writhing, in mouse at dose 25 mg/Kg administered per orally; settings: po
# Rattus norvegicus [3] = experiment: Ability to inhibit gastric irritation in rat at dose 400 mg/Kg administered per orally; type: functional; settings: Stomach, po
# Method in brief: (§2)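 Groups of 10 male Wistar rats, 150-175 g, fasted 48 h with water available, dosed orally (10 mL/kg vehicle as Tween 80 suspension or emulphor/alcohol/water). Time course: sacrifice at 3, 5 and 7 h. Stomachs and intestines examined; any erosion, ulcer or perforation scored ulcerogenic. Four doses at peak time; ED50 = dose giving irritation in 50% of animals, by linear regression.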
# Mus musculus [4] = experiment: Ability to inhibit phenylquinone induced writhing in mouse administered per orally; settings: po
# Rattus norvegicus [5] = experiment: Ability to inhibit Carrageenan-induced paw edema in rat administered per orally; type: functional; settings: for ED50: po; method in brief: as §1
# Rattus norvegicus [6] = experiment: Ability to inhibit Carrageenan-induced paw edema in rat at a dose of 20 mg/kg administered per orally; type: functional; settings: route oral; method in brief: as §1
# Mus musculus [7] = experiment: Ability to inhibit phenylquinone induced writhing in mouse at dose 25 mg/Kg administered per orally; settings: po
# Rattus norvegicus [8] = experiment: Ability to inhibit gastric irritation in rat administered per orally; type: functional; settings: Stomach, po; method in brief: as §2
# Rattus norvegicus [9] = experiment: Ability to inhibit gastric irritation in rat administered perorally; type: functional; settings: Stomach, po
# Method in brief: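 Male Wistar rats, 150-175 g, groups of 10, fasted 48 h (water ad libitum), dosed orally (10 mL/kg) as aqueous Tween 80 suspension or emulphor/alcohol/water (1:1:8) for oils; controls got vehicle. Time response: sacrificed at 3, 5 and 7 h. Dose-response at peak time with four doses. Stomach and intestine lesions (erosion, ulcer, perforation) scored. ED50 is the dose irritating 50% of rats, by linear regression; otherwise % at stated dose.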
# Rattus norvegicus [10] = experiment: Ability to inhibit Carrageenan-induced paw edema in rat administered perorally; type: functional; settings: po; method in brief: as §1
# Mus musculus [11] = experiment: Ability to inhibit phenylquinone induced writhing in mouse administered perorally; settings: po
smiles,measurement,setting,value
CCC(=O)OCCc1ccc2c(c1)C(=O)c1sccc1CO2,inhibition in vivo at 20 mg/kg,Rattus norvegicus [1],35%
same,inhibition in vivo at 25 mg/kg,Mus musculus [2],22%
O=C1c2cc(CCCCO)ccc2OCc2ccsc21,inhibition in vivo at 400 mg/kg,Rattus norvegicus [3],40%
same,ED50,Mus musculus [4],7.4 mg/kg
same,ED50,Rattus norvegicus [5],8.6 mg/kg
CC(C)OC(=O)CCCc1ccc2c(c1)C(=O)c1sccc1CO2,inhibition in vivo at 20 mg/kg,Rattus norvegicus [6],44%
same,ED50,Mus musculus [4],8.5 mg/kg
CC1(C)COC(Cc2ccc3c(c2)C(=O)c2sccc2CO3)=N1,ED50,Mus musculus [4],7.2 mg/kg
same,inhibition in vivo at 20 mg/kg,Rattus norvegicus [1],49%
O=C(O)CCCc1ccc2c(c1)C(=O)c1sccc1CO2,Inhibition,Rattus norvegicus [5],38%
same,inhibition in vivo at 25 mg/kg,Mus musculus [7],94%
O=C(O)Cc1ccc2c(c1)C(=O)c1sccc1CO2,ED50,Rattus norvegicus [8],33.7 mg/kg
same,ED50,Mus musculus [4],3.1 mg/kg
same,ED50,Rattus norvegicus [5],3.4 mg/kg
CCOC(=O)CCCc1ccc2c(c1)C(=O)c1sccc1CO2,inhibition in vivo at 20 mg/kg,Rattus norvegicus [6],40%
same,ED50,Mus musculus [4],8.2 mg/kg
COC(=O)COC(=O)Cc1ccc2c(c1)C(=O)c1sccc1CO2,inhibition in vivo at 20 mg/kg,Rattus norvegicus [6],43%
same,ED50,Mus musculus [4],1.5 mg/kg
O=C1c2cc(CCO)ccc2OCc2ccsc21,ED50,Mus musculus [4],19.7 mg/kg
same,inhibition in vivo at 20 mg/kg,Rattus norvegicus [1],62%
COC(=O)CCCc1ccc2c(c1)C(=O)c1sccc1CO2,ED50,Mus musculus [4],10.8 mg/kg
COc1ccc2c(c1)c(CC(=O)O)c(C)n2C(=O)c1ccc(Cl)cc1 [INDOMETHACIN],ED50,Rattus norvegicus [9],1.8 mg/kg
same,ED50,Rattus norvegicus [10],4.4 mg/kg
same,ED50,Mus musculus [11],0.7 mg/kg
CC(=O)OCCCCc1ccc2c(c1)C(=O)c1sccc1CO2,ED50,Mus musculus [4],5.8 mg/kg
same,inhibition in vivo at 20 mg/kg,Rattus norvegicus [1],38%
O=C1c2cc(CCCCOC(=O)C(F)(F)F)ccc2OCc2ccsc21,ED50,Rattus norvegicus [10],16.5 mg/kg
same,ED50,Mus musculus [11],9.1 mg/kg
CC(=O)OCCc1ccc2c(c1)C(=O)c1sccc1CO2,ED50,Rattus norvegicus [8],175 mg/kg
same,ED50,Rattus norvegicus [5],11.4 mg/kg
same,inhibition in vivo at 25 mg/kg,Mus musculus [2],52%
CC(C)(C)OC(=O)CCCc1ccc2c(c1)C(=O)c1sccc1CO2,inhibition in vivo at 20 mg/kg,Rattus norvegicus [6],49%
same,inhibition in vivo at 25 mg/kg,Mus musculus [2],93%
CC(C)(CO)NC(=O)Cc1ccc2c(c1)C(=O)c1sccc1CO2,inhibition in vivo at 20 mg/kg,Rattus norvegicus [1],21%
same,inhibition in vivo at 25 mg/kg,Mus musculus [2],19%
